One data set concerns the target Adenosine receptor A2a (Rattus norvegicus, UniProt P30543). The experiment in a line: Displacement of [3H]NECA from adenosine A2A receptor in Sprague-Dawley rat striatal membranes after 1 hr by scintillation counting analysis. On the set-up: species or system Striatum, Membrane. (Displacement assays read how much labelled ligand stays bound in the presence of the test substance.)

The species named for data set [1] is Rattus norvegicus. The experiment in a line: Selectivity index, ratio of Ki for adenosine A2A receptor in Sprague-Dawley rat striatal membranes to Ki for adenosine A1 receptor in Sprague-Dawley rat whole brain membranes. In short, it runs like this:
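Ratio of two Ki values. A2A: rat striatal membranes (~10 mg tissue) in 50 mM Tris pH 7.7 with 10 mM MgCl2, 0.2 units adenosine deaminase, 50 nM CPA and 4 nM [3H]NECA. A1: whole-brain membranes with [3H]DPCPX 0.1 nM. Test compound 0–100 µM, 1 h incubation, filtration and scintillation counting. Non-specific binding with 100 µM CPA. Duplicate determinations.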

The target of another data set is T1, Adenosine receptor A1 (Rattus norvegicus, UniProt P25099).
T1 sequence (P25099 whole entry): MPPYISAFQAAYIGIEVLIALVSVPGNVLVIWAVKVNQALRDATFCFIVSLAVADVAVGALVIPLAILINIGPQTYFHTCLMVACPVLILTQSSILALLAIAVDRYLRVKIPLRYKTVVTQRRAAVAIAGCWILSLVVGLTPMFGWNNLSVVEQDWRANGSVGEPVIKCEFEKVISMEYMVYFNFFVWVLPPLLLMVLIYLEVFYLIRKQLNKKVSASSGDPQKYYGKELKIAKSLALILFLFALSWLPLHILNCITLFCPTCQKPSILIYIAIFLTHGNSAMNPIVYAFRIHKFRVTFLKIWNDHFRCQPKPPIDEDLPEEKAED
Nature of the data set: Displacement of [3H]DPCPX from adenosine A1 receptor in Sprague-Dawley rat whole brain membranes after 1 hr by scintillation counting analysis. On the set-up: species or system Membrane. In short, it runs like this: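 Male rat whole-brain homogenate in 50 mM Tris (pH 7.7), ~5 mg original tissue per incubation, with 0.1 units adenosine deaminase and 0.1 nM [3H]DPCPX. Incubated 1 h, filtered on GF/B, counted by scintillation. IC50 from one-site competition, converted to Ki by Cheng-Prusoff. Duplicates, mean ± SEM.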

The nature of data set [2]: Cytotoxicity against human HeLa cells assessed as cell viability at 1 uM after 24 hrs by MTT assay. The format is cell-based. The following applies: read-out: Activity. The method in brief: (§1)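 HeLa cells grown to confluence in DMEM with 10% FBS, penicillin/streptomycin and fungizone at 37 °C, 10% CO2. Seeded at 500 000 cells/well, then after 24 h switched to serum-free DMEM with test compound (DMSO stocks, filtered). Exposure lasted 24 h at 37 °C. Read-out was MTT 0.5%, 2 h in the dark, formazan dissolved in isopropanol, absorbance 560. Formic-acid lysis set 0% viability and untreated wells 100%. Triplicate, mean ± SD.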
A general note: Tetrazolium dyes change colour on reduction, which living cells bring about.

The nature of data set [3]: Cytotoxicity against human HeLa cells assessed as cell viability at 10 uM after 24 hrs by MTT assay. The format is cell-based. The following applies: read-out: Activity. In short, it runs like this: as §1
Data set [4] concerns Rattus norvegicus. The experiment in a line: Reduction in haloperiodol induced catalepsy time in Sprague-Dawley rat at 0.1 to 2 mg/kg, ip dosed 30 mins after halperiodol challenge measured 60 mins after halperiodol challenge.
Data set [5] deals with Rattus norvegicus. The experiment in a line: Reduction in haloperiodol induced catalepsy time in Sprague-Dawley rat at 1 to 2 mg/kg, ip dosed 30 mins after halperiodol challenge measured 60 mins after halperiodol challenge.

Consider 13 compounds from ChEMBL document CHEMBL3734685, “2-Aminopyrimidines as dual adenosine A1/A2A antagonists” (Eur J Med Chem, 2015).

Active and inactive are the calls of the source. No cut-off for these calls is given here.

Sequence of Adenosine receptor A2a (P30543 whole entry): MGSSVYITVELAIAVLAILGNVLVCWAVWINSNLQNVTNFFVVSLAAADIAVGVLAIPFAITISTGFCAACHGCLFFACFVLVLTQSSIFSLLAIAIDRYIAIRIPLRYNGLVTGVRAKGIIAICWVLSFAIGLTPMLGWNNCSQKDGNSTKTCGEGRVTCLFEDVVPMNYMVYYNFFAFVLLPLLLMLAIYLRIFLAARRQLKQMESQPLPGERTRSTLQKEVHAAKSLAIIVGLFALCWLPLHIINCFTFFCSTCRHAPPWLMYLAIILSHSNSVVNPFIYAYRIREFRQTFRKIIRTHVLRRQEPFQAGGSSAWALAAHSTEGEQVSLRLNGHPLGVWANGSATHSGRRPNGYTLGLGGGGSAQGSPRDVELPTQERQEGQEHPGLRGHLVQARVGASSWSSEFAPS

`Cc1ccc(-c2cc(-c3cccc(Cl)c3)nc(N)n2)o1`: the results for the Ki at Adenosine receptor A2a and on Adenosine receptor A1 were 399 nM and 129 nM, respectively. The Ratio Ki in the data set filed under Rattus norvegicus [1] was determined as 3.1.

For `COc1cccc(-c2cc(-c3ccc(C)o3)nc(N)n2)c1`, the inhibition constant Ki – broadly, a measure of affinity in units of concentration, obtained from inhibition or displacement – at Adenosine receptor A2a worked out at 409 nM; at Adenosine receptor A1, 145 nM. Also, in the data set listed under Rattus norvegicus [1], the Ratio Ki amounted to 2.8.

As for `Nc1nc(-c2ccccc2)cc(-c2cccc(Cl)c2)n1`, the values for the inhibition constant Ki at Adenosine receptor A2a and at Adenosine receptor A1 were 948 nM and 22.8 nM, respectively. Besides, the Ratio Ki in the data set filed under Rattus norvegicus [1] turned out to be 42.

Turning to `COc1ccc(-c2cc(-c3ccc(C)o3)nc(N)n2)cc1OC`, the Ki amounted to 2780 nM on Adenosine receptor A2a and 650 nM on Adenosine receptor A1. In the data set filed under Rattus norvegicus [1], the Ratio Ki amounted to 4.3.

On to `Nc1nc(-c2cccc(Cl)c2)cc(-c2ccco2)n1`, for which the values for the Ki at Adenosine receptor A2a and at Adenosine receptor A1 were 245 nM and 39.1 nM, respectively. Further, the Ratio Ki in the data set filed under Rattus norvegicus [1] turned out to be 6.3.

As for `COc1cccc(-c2cc(-c3ccco3)nc(N)n2)c1`, the Ki stood at 249 nM on Adenosine receptor A2a and 61.4 nM on Adenosine receptor A1. Also, the Ratio Ki in the data set filed under Rattus norvegicus [1] was 4.1.

`Cc1ccc(-c2cc(-c3cccc(C(=O)N4CCOCC4)c3)nc(N)n2)o1`: the viability at 24 h, 1 µM in data set [2] is 98.6%. In addition, in data set [3], the viability at 24 h, 10 µM was 81.7%. Also, the Ki on Adenosine receptor A2a came to 29.3 nM; at Adenosine receptor A1, 52.1 nM. Further, the Ratio Ki in the data set listed under Rattus norvegicus [1] was 0.6.

`Cc1ccc(-c2cc(-c3cccc(C(=O)N4CCCCC4)c3)nc(N)n2)o1`: in data set [2], the viability at 24 h, 1 µM was 64.3%. In addition, the outcome with Rattus norvegicus [4] was Active. Also, the viability at 24 h, 10 µM in data set [3] came to 61.6%. The Ki on Adenosine receptor A2a amounted to 6.34 nM; at Adenosine receptor A1, 9.54 nM. For the same compound, the Ratio Ki in the data set filed under Rattus norvegicus [1] came to 0.7.

Take `Cc1ccc(-c2cc(-c3ccc(Cl)cc3)nc(N)n2)o1`: the results for the Ki on Adenosine receptor A2a and at Adenosine receptor A1 were 3320 nM and 434 nM, respectively. Further, in the data set listed under Rattus norvegicus [1], the Ratio Ki amounted to 7.6.

Regarding `CCN1CCN(C(=O)c2cccc(-c3cc(-c4ccc(C)o4)nc(N)n3)c2)CC1`, in data set [2], the viability at 24 h, 1 µM was found to be 65.7%. For the same compound, the viability at 24 h, 10 µM in data set [3] worked out at 60.1%. Further, the inhibition constant (Ki) on Adenosine receptor A2a is 30.9 nM; on Adenosine receptor A1, 37.5 nM. Also, in the data set listed under Rattus norvegicus [1], the Ratio Ki is 0.8.

On to `Nc1nc(-c2ccc(F)cc2)cc(-c2ccco2)n1`, for which the Ki on Adenosine receptor A2a is 257 nM; at Adenosine receptor A1 it was 158 nM. The Ratio Ki in the data set listed under Rattus norvegicus [1] amounted to 1.6.

For `Cc1ccc(-c2cc(-c3cccc(C(=O)N4CCN(C)CC4)c3)nc(N)n2)o1`, the viability at 24 h, 1 µM in data set [2] came to 107%. Besides, the viability at 24 h, 10 µM in data set [3] was determined as 76.8%. The inhibitory constant (Ki) on Adenosine receptor A2a came out at 16.3 nM; on Adenosine receptor A1, 136 nM. Also, the outcome in the data set with Rattus norvegicus [5] was Active. Besides, in the data set listed under Rattus norvegicus [1], the Ratio Ki amounted to 0.1.

On to `Cc1ccc(-c2cc(-c3cccc(C(=O)N4CCCC4)c3)nc(N)n2)o1`, for which the viability at 24 h, 1 µM in data set [2] is 101%. Further, the viability at 24 h, 10 µM in data set [3] is 67.9%. Further, the Ki at Adenosine receptor A2a stood at 58.2 nM; on Adenosine receptor A1 it was 36.8 nM. In the data set listed under Rattus norvegicus [1], the Ratio Ki worked out at 1.6.
